From ChEMBL document CHEMBL1287681, “Tetrahydrocarboline analogs as MCH-1 antagonists” (Bioorg Med Chem Lett, 2010)
Values after ≈ are worked out from the molar mass of the structure shown. Each block holds one compound with its values, some of them ahead of it.

How the values were obtained:
[1] = biological target: T1, Melanin-concentrating hormone receptor 1 (Homo sapiens, UniProt Q99705); experiment: Displacement of [3H]4-(benzyloxy)-1-(1-(2-(pyrrolidin-1-yl)ethyl)-1H-indazol-5-yl)pyridin-2(1H)-one from MCH-1 receptor expressed in CHO-K1 cells; type: cell-based
Procedure, shortened: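 Membranes from stable CHO-K1 cells expressing human MCH-1 receptor (8.92 µg protein) incubated 60 min at 25 °C with 1.4 nM tritiated indazolyl-pyridinone radioligand ± test compound in 50 mM Tris–HCl, pH 7.4. Nonspecific binding defined with 50 µM of a piperazinylpropyl urea ligand. Values are means of at least two determinations, each within 40% of the mean.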

[2] = Ionisation constant for the compound; type: physicochemical
Mus musculus [3] = experiment: Antiobesity activity in diet-induced obese mouse assessed as reduction in body weight at 30 mg/kg bid; type: functional; parameters: scale not given: the % may be the effect or the level left
Mus musculus [4] = experiment: Antiobesity activity in diet-induced obese mouse assessed as reduction in body weight at 60 mg/kg qd; type: functional; parameters: scale not given: the % may be the effect or the level left
[5] = Plasma protein binding in DIO mouse at 30 mg/kg, po; type: ADME, organism-based; parameters: dose 30 mg/kg, route oral; conditions: read-out: PPB (converted)
Procedure, shortened: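 Mouse plasma protein binding determined by ultrafiltration.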

[6] = Drug level in DIO mouse brain at 30 mg/kg, po after 6 hrs; type: ADME, organism-based; parameters: dose 30 mg/kg, route oral; conditions: read-out: Drug uptake
Procedure, shortened: (§1)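 DIO mice given 30 mg/kg orally. Plasma (ng/mL) and brain (ng/g) concentrations measured 6 h post dose; AUC determined from 0 to 6 h.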

[7] = Ratio of drug level in brain to plasma in DIO mouse at 30 mg/kg, po; conditions: read-out: BPR
[8] = Drug level in DIO mouse plasma at 30 mg/kg, po after 6 hrs; type: ADME, organism-based; parameters: dose 30 mg/kg, route oral; procedure, shortened: as §1
[9] = AUC (0 to 6 hrs) in DIO mouse at 30 mg/kg, po; type: ADME, organism-based; parameters: time < 6 hr, dose 30 mg/kg, route oral; conditions: plasma; procedure, shortened: as §1
CYP1A2 = biological target: T2, CYP1A2 (Homo sapiens, UniProt P05177); experiment: (§2) Inhibition of CYP1A2; type: ADME
T2 sequence (P05177 whole entry): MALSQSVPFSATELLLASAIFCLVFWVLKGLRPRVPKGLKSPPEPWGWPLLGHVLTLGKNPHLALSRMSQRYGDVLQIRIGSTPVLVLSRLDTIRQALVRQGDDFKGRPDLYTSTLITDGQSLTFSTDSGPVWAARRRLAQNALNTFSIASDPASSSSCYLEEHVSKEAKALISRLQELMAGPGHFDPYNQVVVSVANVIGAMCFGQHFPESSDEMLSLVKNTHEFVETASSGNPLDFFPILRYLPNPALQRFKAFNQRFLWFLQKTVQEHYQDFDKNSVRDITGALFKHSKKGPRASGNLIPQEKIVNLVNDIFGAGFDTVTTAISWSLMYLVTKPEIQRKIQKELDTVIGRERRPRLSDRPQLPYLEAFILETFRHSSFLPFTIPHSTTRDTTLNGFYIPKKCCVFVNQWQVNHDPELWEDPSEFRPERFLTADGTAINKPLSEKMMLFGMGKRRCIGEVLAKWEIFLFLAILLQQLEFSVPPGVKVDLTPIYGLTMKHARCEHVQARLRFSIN

Cytochrome P450 3A4 = Cytochrome P450 3A4 (Homo sapiens, UniProt P08684); experiment: Inhibition of CYP3A4; type: ADME
Cytochrome P450 2B6 = biological target: T3, Cytochrome P450 2B6 (Homo sapiens, UniProt P20813); experiment: Inhibition of CYP2B6; type: ADME
T3 sequence (P20813 whole entry): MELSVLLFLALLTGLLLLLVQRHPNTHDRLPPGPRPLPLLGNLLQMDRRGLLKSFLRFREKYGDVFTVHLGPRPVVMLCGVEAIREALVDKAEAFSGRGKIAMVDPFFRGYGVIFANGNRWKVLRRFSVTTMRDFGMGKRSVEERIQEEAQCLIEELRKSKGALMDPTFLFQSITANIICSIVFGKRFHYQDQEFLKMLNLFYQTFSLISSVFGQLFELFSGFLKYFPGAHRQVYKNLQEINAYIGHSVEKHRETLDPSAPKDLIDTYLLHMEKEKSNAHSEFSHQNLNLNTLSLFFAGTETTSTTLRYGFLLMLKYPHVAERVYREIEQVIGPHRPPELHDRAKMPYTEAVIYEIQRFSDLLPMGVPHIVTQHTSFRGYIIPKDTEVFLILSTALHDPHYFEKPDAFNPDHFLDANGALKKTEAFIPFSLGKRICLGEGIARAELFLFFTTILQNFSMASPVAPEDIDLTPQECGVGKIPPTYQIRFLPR

[10] = Stability in human liver microsome assessed as compound remaining after 1 hr; type: ADME; conditions: liver microsomes, read-out: Stability
Procedure, shortened: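 Human liver microsome incubation; percentage of parent remaining after 1 h.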

Cytochrome P450 2D6 = Cytochrome P450 2D6 (Homo sapiens, UniProt P10635); experiment: Inhibition of CYP2D6; type: ADME
Cytochrome P450 2C9 = Cytochrome P450 2C9 (Homo sapiens, UniProt P11712)
[11] = Half life in human liver microsome; type: ADME; conditions: liver microsomes
Procedure, shortened: (§3)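 Half-life in mouse or human liver microsomes, reported in min.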

Cytochrome P450 2C19 = Cytochrome P450 2C19 (Homo sapiens, UniProt P33261)
[12] = Aqueous solubility of the compound in PBS buffer at pH 7.4 after 24 hrs; type: physicochemical
Procedure, shortened: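 Solubility measured in PBS at pH 7.4 after a 24 h equilibration period.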

Cytochrome P450 1A2 = biological target: T4, Cytochrome P450 1A2 (Homo sapiens, UniProt P05177); experiment: as §2; type: ADME
T4 sequence (P05177 whole entry): T2 sequence (P05177 whole entry)

[13] = Ratio of drug level in brain to plasma in lean mouse at 10 mg/kg, po; conditions: read-out: BPR
[14] = Half life in mouse liver microsome; type: ADME; conditions: liver microsomes; procedure, shortened: as §3
Mus musculus [15] = experiment: Antiobesity activity in diet-induced obese mouse assessed as reduction in body weight at 30 mg/kg qd; type: functional; parameters: scale not given: the % may be the effect or the level left
Procedure, shortened: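 Male C57BL/6J diet-induced obese mice dosed orally once daily, 30 mg/kg in 1% methylcellulose in water, for 5 days. Body weight tracked daily; % difference from vehicle control on Day 6. Adjusted means, n = 8–10, ANCOVA with Day 1 body weight as covariate, then Dunnett's test.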

[16] = tested on: panel of 30 GPCRs and transporters (off-target); experiment: Inhibition of panel of 30 GPCRs and transporters at 1 uM
[17] = biological target: T1, Melanin-concentrating hormone receptor 1; experiment: Antagonist activity at MCH-1 receptor; type: functional
Procedure, shortened: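 Functional antagonism read as Ca2+ mobilization in an Aequorin cell line expressing recombinant MCH-1 receptor, run by a contract lab.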

Chain of Cytochrome P450 2D6 (P10635 whole entry): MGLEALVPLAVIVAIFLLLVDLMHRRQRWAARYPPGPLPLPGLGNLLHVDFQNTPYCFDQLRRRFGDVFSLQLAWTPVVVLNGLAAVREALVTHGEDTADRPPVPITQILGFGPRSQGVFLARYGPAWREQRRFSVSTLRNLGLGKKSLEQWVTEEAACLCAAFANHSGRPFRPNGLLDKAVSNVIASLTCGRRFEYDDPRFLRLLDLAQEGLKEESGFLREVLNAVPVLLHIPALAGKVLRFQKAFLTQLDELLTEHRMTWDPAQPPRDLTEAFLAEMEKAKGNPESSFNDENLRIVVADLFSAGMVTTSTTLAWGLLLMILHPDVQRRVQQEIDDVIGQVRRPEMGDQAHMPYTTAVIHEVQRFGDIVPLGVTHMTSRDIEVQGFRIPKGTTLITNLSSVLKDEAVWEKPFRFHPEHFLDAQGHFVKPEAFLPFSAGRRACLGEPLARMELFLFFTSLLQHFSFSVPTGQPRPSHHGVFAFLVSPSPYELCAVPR
Chain of Cytochrome P450 3A4 (P08684 whole entry): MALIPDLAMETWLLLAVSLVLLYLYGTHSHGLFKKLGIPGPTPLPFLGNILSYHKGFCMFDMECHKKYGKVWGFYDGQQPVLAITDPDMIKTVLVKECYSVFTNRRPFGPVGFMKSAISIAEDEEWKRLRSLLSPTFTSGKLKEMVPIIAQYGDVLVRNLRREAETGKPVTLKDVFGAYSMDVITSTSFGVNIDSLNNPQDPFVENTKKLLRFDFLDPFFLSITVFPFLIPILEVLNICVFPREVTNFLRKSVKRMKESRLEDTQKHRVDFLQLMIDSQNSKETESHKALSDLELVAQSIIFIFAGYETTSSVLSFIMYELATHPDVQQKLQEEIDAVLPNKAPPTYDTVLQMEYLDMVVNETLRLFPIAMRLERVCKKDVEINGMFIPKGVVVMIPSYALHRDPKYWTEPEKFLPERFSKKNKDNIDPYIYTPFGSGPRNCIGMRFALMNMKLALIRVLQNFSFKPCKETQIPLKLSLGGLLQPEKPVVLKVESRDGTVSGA
T1 sequence (Q99705 whole entry): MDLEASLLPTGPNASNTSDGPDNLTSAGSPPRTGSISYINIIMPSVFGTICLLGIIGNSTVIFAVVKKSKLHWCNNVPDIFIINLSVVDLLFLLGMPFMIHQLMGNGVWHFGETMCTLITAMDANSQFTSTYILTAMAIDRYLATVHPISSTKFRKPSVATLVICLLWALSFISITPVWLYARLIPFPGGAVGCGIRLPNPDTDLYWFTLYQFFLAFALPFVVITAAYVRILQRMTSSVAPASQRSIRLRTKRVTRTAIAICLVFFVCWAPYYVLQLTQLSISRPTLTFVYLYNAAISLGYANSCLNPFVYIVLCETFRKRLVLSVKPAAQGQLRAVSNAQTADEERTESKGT
Chain of Cytochrome P450 2C19 (P33261 whole entry): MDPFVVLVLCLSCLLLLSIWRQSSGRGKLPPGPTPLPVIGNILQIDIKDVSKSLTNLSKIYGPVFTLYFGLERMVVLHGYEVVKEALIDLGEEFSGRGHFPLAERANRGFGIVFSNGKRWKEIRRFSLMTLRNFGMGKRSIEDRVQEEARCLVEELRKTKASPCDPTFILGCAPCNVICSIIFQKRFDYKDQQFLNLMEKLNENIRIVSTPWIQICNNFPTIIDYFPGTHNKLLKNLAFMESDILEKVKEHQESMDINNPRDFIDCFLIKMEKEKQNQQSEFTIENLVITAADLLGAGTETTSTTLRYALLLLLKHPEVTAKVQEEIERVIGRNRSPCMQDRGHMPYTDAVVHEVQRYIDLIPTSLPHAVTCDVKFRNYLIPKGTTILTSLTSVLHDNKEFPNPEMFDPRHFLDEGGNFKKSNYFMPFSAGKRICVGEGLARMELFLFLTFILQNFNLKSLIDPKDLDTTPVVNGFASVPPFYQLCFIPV
Chain of Cytochrome P450 2C9 (P11712 whole entry): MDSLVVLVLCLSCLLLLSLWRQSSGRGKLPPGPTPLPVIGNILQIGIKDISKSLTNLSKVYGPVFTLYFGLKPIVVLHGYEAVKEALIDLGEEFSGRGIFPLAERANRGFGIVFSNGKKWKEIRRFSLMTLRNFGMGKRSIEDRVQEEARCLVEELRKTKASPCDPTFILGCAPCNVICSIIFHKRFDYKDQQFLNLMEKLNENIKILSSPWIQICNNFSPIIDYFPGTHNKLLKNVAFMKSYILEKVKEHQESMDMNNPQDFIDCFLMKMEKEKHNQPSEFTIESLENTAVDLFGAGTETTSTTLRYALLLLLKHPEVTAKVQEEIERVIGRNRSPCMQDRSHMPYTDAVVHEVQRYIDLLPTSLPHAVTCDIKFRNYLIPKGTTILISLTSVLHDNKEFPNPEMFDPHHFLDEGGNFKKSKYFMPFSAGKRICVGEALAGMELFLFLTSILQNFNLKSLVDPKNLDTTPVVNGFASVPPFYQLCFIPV

Ki [1]: 14 nM
SMILES: COc1ccc(-c2ccn(-c3ccc4c5c(n(C)c4c3)CNCC5)c(=O)c2)c(C)c1

Ki [1]: 2.4 nM
SMILES: CSc1ccc(-c2ccn(-c3ccc4c5c(n(C)c4c3)CCNC5)c(=O)c2)cc1

Ki [1]: 7.6 nM
SMILES: COc1ccc(-c2ccn(-c3ccc4c5c(n(C)c4c3)CCNC5)c(=O)c2)c(C)c1

Ki [1]: 2.7 nM
SMILES: Cn1c2c(c3ccc(-n4ccc(-c5ccc(Cl)cc5)cc4=O)cc31)CNCC2

Ki [1]: 11 nM
SMILES: Cn1c2c(c3ccc(-n4ccc(-c5ccc(C(F)(F)F)cc5)cc4=O)cc31)CCNC2

Ki [1]: 2.6 nM
SMILES: COc1ccc(-c2ccn(-c3ccc4c5c(n(C)c4c3)CCNC5)c(=O)c2)cc1

Ki [1]: 14 nM
SMILES: COc1ccc(-c2ccn(-c3ccc4c5c(n(C)c4c3)CNCC5)c(=O)c2)cc1

Ki [1]: 8.4 nM
SMILES: CSc1ccc(-c2ccn(-c3ccc4c5c(n(C)c4c3)CNCC5)c(=O)c2)cc1

pKa [2]: 8.81
fraction unbound [5]: 0.059
Ki [1]: 4.9 nM
concentration at 6 h [6]: 4010 ng/mL
IC50 (Cytochrome P450 3A4): 12000 nM
IC50 (Cytochrome P450 2B6): > 10000 nM
half-life [14]: 8.03 h
Kp [7]: 0.51
IC50 (Cytochrome P450 2D6): > 10000 nM
half-life [11]: 7.5 h
IC50 [17]: 14.4 nM
solubility at 24 h [12]: > 500 µM
concentration at 6 h [8]: 8030 ng/mL
AUC(0-t) at 6 h [9]: 41300 ng·h/mL
IC50 (Cytochrome P450 1A2): > 10000 nM
SMILES: Cn1c2c(c3ccc(-n4ccc(OCc5ccccc5)cc4=O)cc31)CCNC2
Activity (Mus musculus [15]): 9.1%

Ki [1]: 128 nM
SMILES: Cn1c2c(c3ccc(-n4ccc(-c5ccc(Cl)cn5)cc4=O)cc31)CCNC2

Ki [1]: 11 nM
SMILES: Cn1c2c(c3ccc(-n4ccc(-c5ccc(Cl)cc5)cc4=O)cc31)CCNC2

Ki [1]: 17 nM
SMILES: COc1cc(Cl)ccc1-c1ccn(-c2ccc3c4c(n(C)c3c2)CNCC4)c(=O)c1

Ki [1]: 7 nM
SMILES: COc1cc(Cl)ccc1-c1ccn(-c2ccc3c4c(n(C)c3c2)CCNC4)c(=O)c1

Ki [1]: 7.2 nM
SMILES: Cn1c2c(c3ccc(-n4ccc(-c5ccc(Cl)cc5Cl)cc4=O)cc31)CNCC2

Second part, the compound before the results:

SMILES: Cn1c2c(c3ccc(-n4ccc(OCc5ccccc5)cc4=O)cc31)CN(CCO)CC2
Ki [1]: 3.6 nM

SMILES: O=c1cc(OCc2ccccc2)ccn1-c1ccc2c(cnn2CCN2CCCC2)c1
pKa [2]: 8.63
Activity (Mus musculus [3]): 6%
Activity (Mus musculus [4]): 2.8%
fraction unbound [5]: 0.086
concentration at 6 h [6]: 1380 ng/mL
Kp [7]: 0.72
concentration at 6 h [8]: 1950 ng/mL
AUC(0-t) at 6 h [9]: 14800 ng·h/mL
IC50 (CYP1A2): > 10000 nM

SMILES: Cn1c2c(c3ccc(-n4ccc(OCc5ccccc5)cc4=O)cc31)CNCC2
Ki [1]: 3.8 nM
IC50 (Cytochrome P450 3A4): 68000 nM
IC50 (Cytochrome P450 2B6): > 10000 nM
remaining at 1 h [10]: 98.4%
IC50 (Cytochrome P450 2D6): > 10000 nM
IC50 (Cytochrome P450 2C9): > 10000 nM
half-life [11]: 7.7 h
IC50 (Cytochrome P450 2C19): > 10000 nM
solubility at 24 h [12]: 470 µM (≈ 181 µg/mL)
IC50 (Cytochrome P450 1A2): > 10000 nM

SMILES: CN1CCc2c(c3ccc(-n4ccc(OCc5ccccc5)cc4=O)cc3n2C)C1
fraction unbound [5]: 0.016
Ki [1]: 4.5 nM
Kp [13]: 0.9
IC50 (Cytochrome P450 3A4): 67000 nM
IC50 (Cytochrome P450 2B6): > 10000 nM
half-life [14]: > 16.7 h
Activity (Mus musculus [15]): 7.2%
IC50 (Cytochrome P450 2D6): > 10000 nM
half-life [11]: 12.8 h
inhibition [16]: < 55%
solubility at 24 h [12]: 110 µM (≈ 43.9 µg/mL)
concentration at 6 h [8]: 5030 ng/mL
AUC(0-t) at 6 h [9]: 27000 ng·h/mL
IC50 (Cytochrome P450 1A2): > 10000 nM

SMILES: CN1CCc2c(n(C)c3cc(-n4ccc(-c5ccc(Cl)cc5)cc4=O)ccc23)C1
Ki [1]: 5.6 nM

SMILES: CC(=O)N1CCc2c(c3ccc(-n4ccc(OCc5ccccc5)cc4=O)cc3n2C)C1
Ki [1]: 168 nM

SMILES: CN1CCc2c(n(C)c3cc(-n4ccc(-c5ccc(Cl)cc5Cl)cc4=O)ccc23)C1
Ki [1]: 14 nM

SMILES: Cn1c2c(c3ccc(-n4ccc(OCc5ccc(Cl)cc5)cc4=O)cc31)CNCC2
Ki [1]: 4.2 nM

SMILES: CN1CCc2c(n(C)c3cc(-n4ccc(OCc5ccc(Cl)cc5)cc4=O)ccc23)C1
Ki [1]: 7.6 nM

SMILES: CN1CCc2c(n(C)c3cc(-n4ccc(OCc5ccc(C(F)(F)F)cc5)cc4=O)ccc23)C1
Ki [1]: 25 nM

SMILES: CN1CCc2c(c3ccc(-n4ccc(-c5ccc(F)cc5)cc4=O)cc3n2C)C1
Ki [1]: 7.8 nM

SMILES: Cn1c2c(c3ccc(-n4ccc(-c5ccccc5)cc4=O)cc31)CNCC2
Ki [1]: 15 nM

SMILES: CN1CCc2c(n(C)c3cc(-n4ccc(-c5ccc(F)cn5)cc4=O)ccc23)C1
Ki [1]: 708 nM

SMILES: Cn1c2c(c3ccc(-n4ccc(OCc5ccc(C(F)(F)F)cc5)cc4=O)cc31)CNCC2
Ki [1]: 6.7 nM

SMILES: CN1CCc2c(n(C)c3cc(-n4ccc(OCc5ccccc5)cc4=O)ccc23)C1
Ki [1]: 5.2 nM
IC50 (Cytochrome P450 3A4): 24000 nM
IC50 (Cytochrome P450 2B6): > 10000 nM
half-life [14]: 1.05 h
IC50 (Cytochrome P450 2D6): > 10000 nM
half-life [11]: > 16.7 h
solubility at 24 h [12]: 93 µM (≈ 37.2 µg/mL)
IC50 (Cytochrome P450 1A2): > 10000 nM

SMILES: Cn1c2c(c3ccc(-n4ccc(-c5ccc(C(F)(F)F)cc5)cc4=O)cc31)CNCC2
Ki [1]: 4.2 nM
